These results are taken from ChEMBL document CHEMBL1649124, “Genetic variability among ampC genes from acinetobacter genomic species 3” (Antimicrob Agents Chemother, 2009).

For orientation: MIC means the lowest concentration that inhibits growth of the organism. A low value points to inhibition by little substance.

What all share (format): functional
For experiment [1], the system named is Acinetobacter pittii. Briefly: Antibacterial activity against Acinetobacter genomosp. 3 isolate 14 by Etest method. In outline:
(§1)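 MICs for AG3 clinical isolates were read by Etest following the manufacturer's instructions. Isolates were stored at –80°C in 10% Brucella glycerol broth before testing.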

Experiment [2] deals with Acinetobacter pittii. Briefly: Antibacterial activity against Acinetobacter genomosp. 3 isolate 20 by Etest method. In short, it runs like this: as §1
Experiment [3] deals with Acinetobacter pittii. Briefly: Antibacterial activity against Acinetobacter genomosp. 3 isolate 21 by Etest method. In short, it runs like this:
as §1

For experiment [4], the system named is Acinetobacter pittii. Description: Antibacterial activity against Acinetobacter genomosp. 3 isolate 52 by Etest method. In short, it runs like this: as §1
Experiment [5] deals with Acinetobacter pittii. Briefly: Antibacterial activity against Acinetobacter genomosp. 3 isolate 56 by Etest method. In outline:
as §1

For experiment [6], the system named is Acinetobacter pittii. Briefly: Antibacterial activity against Acinetobacter genomosp. 3 isolate 60 by Etest method. In short, it runs like this: as §1
Experiment [7] relates to Acinetobacter pittii. Description: Antibacterial activity against Acinetobacter genomosp. 3 isolate 65 by Etest method. In short, it runs like this:
as §1

Experiment [8] deals with Acinetobacter pittii. Description: Antibacterial activity against Acinetobacter genomosp. 3 isolate 67 by Etest method. In short, it runs like this: as §1
For experiment [9], the system named is Acinetobacter pittii. Description: Antibacterial activity against Acinetobacter genomosp. 3 isolate 69 by Etest method. In outline:
as §1

Experiment [10] deals with Acinetobacter pittii. Description: Antibacterial activity against Acinetobacter genomosp. 3 isolate 90 by Etest method. In short, it runs like this:
as §1

For experiment [11], the system named is Acinetobacter pittii. Description: Antibacterial activity against Acinetobacter genomosp. 3 isolate 103 by Etest method. In outline:
as §1

Experiment [12] has as its system Acinetobacter pittii. Briefly: Antibacterial activity against Acinetobacter genomosp. 3 isolate 109 by Etest method. In short, it runs like this:
as §1

In experiment [13] the test system is Acinetobacter pittii. Briefly: Antibacterial activity against Acinetobacter genomosp. 3 isolate 128 by Etest method. In short, it runs like this:
as §1

For experiment [14], the system named is Acinetobacter pittii. Briefly: Antibacterial activity against Acinetobacter genomosp. 3 isolate 195 by Etest method. In outline: as §1
The subject of experiment [15] is Acinetobacter pittii. Description: Antibacterial activity against Acinetobacter genomosp. 3 isolate 243 by Etest method. In short, it runs like this:
as §1

Experiment [16] relates to Escherichia coli. Description: Antibacterial activity against Escherichia coli DH5alpha by Etest method. In outline: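 E. coli DH5α host strain, grown at 37°C in LB medium. MICs of β-lactams determined by Etest following the manufacturer's instructions.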
Experiment [17] deals with Escherichia coli. Description: Antibacterial activity against Escherichia coli DH5alpha carrying ampC gene of Acinetobacter genomosp. 3 isolate 14 by Etest method. In outline: (§2)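 E. coli DH5α expressing the AG3 isolate ampC gene, PCR-amplified (high-fidelity system, 28 cycles) and cloned into BamHI/HindIII sites of pBGS18 (kanamycin marker) under the CTX-M-14 β-lactamase promoter. Grown at 37°C in LB, with kanamycin 50 µg/ml when needed. β-Lactam MICs determined by Etest per the manufacturer's instructions.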

In experiment [18] the test system is Escherichia coli. Description: Antibacterial activity against Escherichia coli DH5alpha carrying ampC gene of Acinetobacter genomosp. 3 isolate 20 by Etest method. In outline: as §2
The test system of experiment [19] is Escherichia coli. Briefly: Antibacterial activity against Escherichia coli DH5alpha carrying ampC gene of Acinetobacter genomosp. 3 isolate 56 by Etest method. In short, it runs like this: as §2
Experiment [20] has as its system Escherichia coli. Briefly: Antibacterial activity against Escherichia coli DH5alpha carrying ampC gene of Acinetobacter genomosp. 3 isolate 65 by Etest method. In short, it runs like this:
as §2

The test system of experiment [21] is Escherichia coli. Description: Antibacterial activity against Escherichia coli DH5alpha carrying ampC gene of Acinetobacter genomosp. 3 isolate 69 by Etest method. In short, it runs like this: as §2
Experiment [22] deals with Escherichia coli. Description: Antibacterial activity against Escherichia coli DH5alpha carrying ampC gene of Acinetobacter genomosp. 3 isolate 103 by Etest method. In short, it runs like this: as §2
For experiment [23], the system named is Escherichia coli. Briefly: Antibacterial activity against Escherichia coli DH5alpha carrying ampC gene of Acinetobacter genomosp. 3 isolate 109 by Etest method. In outline: as §2
Experiment [24] relates to Escherichia coli. Description: Antibacterial activity against Escherichia coli DH5alpha carrying ampC gene of Acinetobacter genomosp. 3 isolate 195 by Etest method. In outline:
as §2

The structures appear in SMILES notation. Values after ≈ are worked out from the molar mass of the structure shown. Residues, ends and D or L forms follow the SMILES beside them. *: point of attachment. βNA = c1ccc2cc(N*)ccc2c1

With `Cl.Cl.N=C(N)NCCC[C@H](NC(=O)[C@@H](N)Cc1ccccc1)C(=O)Nc1ccc2ccccc2c1` (H-Phe-Arg-βNA), the minimum inhibitory concentration (MIC) is > 400 µg/mL in the experiment with Acinetobacter pittii [1]; > 400 µg/mL in the experiment on Acinetobacter pittii [2]; > 400 µg/mL in the experiment with Acinetobacter pittii [3]; 400 µg/mL with Acinetobacter pittii [4]; > 400 µg/mL against Acinetobacter pittii [5]; 400 µg/mL in the experiment on Acinetobacter pittii [6]. Also, the MIC in the experiment on Acinetobacter pittii [7] was > 400 µg/mL; against Acinetobacter pittii [8], 400 µg/mL; with Acinetobacter pittii [9] it was 400 µg/mL; against Acinetobacter pittii [10], > 400 µg/mL; in the experiment on Acinetobacter pittii [11] it was 400 µg/mL; against Acinetobacter pittii [12], 400 µg/mL. Besides, the figures for the MIC against Acinetobacter pittii [13], against Acinetobacter pittii [14] and against Acinetobacter pittii [15] were 400 µg/mL, 400 µg/mL and > 400 µg/mL, respectively.
On to `CC(C)(O/N=C(\C(=O)N[C@@H]1C(=O)N2C(C(=O)[O-])=C(C[n+]3ccccc3)CS[C@H]12)c1csc(N)n1)C(=O)O` [CEFTAZIDIME], for which the minimum inhibitory concentration (MIC) against Acinetobacter pittii [1] worked out at 3 µg/mL (≈ 5.49 µM); against Acinetobacter pittii [2], 4 µg/mL (≈ 7.32 µM); with Acinetobacter pittii [3], 6 µg/mL (≈ 11 µM); with Acinetobacter pittii [4], 3 µg/mL (≈ 5.49 µM); against Acinetobacter pittii [5], 1.5 µg/mL (≈ 2.74 µM); in the experiment on Acinetobacter pittii [6], 3 µg/mL (≈ 5.49 µM). In addition, the MIC is 4 µg/mL (≈ 7.32 µM) with Acinetobacter pittii [7]; 3 µg/mL (≈ 5.49 µM) in the experiment on Acinetobacter pittii [8]; 0.19 µg/mL (≈ 0.348 µM) against Escherichia coli [16]; 4 µg/mL (≈ 7.32 µM) with Acinetobacter pittii [9]; 6 µg/mL (≈ 11 µM) with Acinetobacter pittii [10]; 4 µg/mL (≈ 7.32 µM) in the experiment with Acinetobacter pittii [11]. Also, the minimal inhibitory concentration (MIC) came out at 3 µg/mL (≈ 5.49 µM) with Acinetobacter pittii [12]; 3 µg/mL (≈ 5.49 µM) in the experiment with Acinetobacter pittii [13]; 4 µg/mL (≈ 7.32 µM) against Acinetobacter pittii [14]; 4 µg/mL (≈ 7.32 µM) against Acinetobacter pittii [15]; 0.38 µg/mL (≈ 0.695 µM) against Escherichia coli [17]; 0.75 µg/mL (≈ 1.37 µM) against Escherichia coli [18]. The minimal inhibitory concentration (MIC) in the experiment on Escherichia coli [19] stood at 0.25 µg/mL (≈ 0.457 µM); against Escherichia coli [20], 0.25 µg/mL (≈ 0.457 µM); in the experiment with Escherichia coli [21], 0.19 µg/mL (≈ 0.348 µM); against Escherichia coli [22], 0.5 µg/mL (≈ 0.915 µM); against Escherichia coli [23], 0.19 µg/mL (≈ 0.348 µM); in the experiment on Escherichia coli [24], 0.5 µg/mL (≈ 0.915 µM).
Turning to `CCN1CCN(C(=O)N[C@@H](C(=O)N[C@@H]2C(=O)N3[C@@H]2SC(C)(C)[C@@H]3C(=O)O)c2ccccc2)C(=O)C1=O` [PIPERACILLIN], the minimum inhibitory concentration (MIC) was 16 µg/mL (≈ 30.9 µM) against Acinetobacter pittii [1]; 24 µg/mL (≈ 46.4 µM) in the experiment on Acinetobacter pittii [2]; 24 µg/mL (≈ 46.4 µM) against Acinetobacter pittii [3]; 12 µg/mL (≈ 23.2 µM) in the experiment with Acinetobacter pittii [4]; 12 µg/mL (≈ 23.2 µM) against Acinetobacter pittii [5]; 24 µg/mL (≈ 46.4 µM) against Acinetobacter pittii [6]. Moreover, the minimal inhibitory concentration (MIC) in the experiment with Acinetobacter pittii [7] came to 16 µg/mL (≈ 30.9 µM); in the experiment on Acinetobacter pittii [8], 16 µg/mL (≈ 30.9 µM); with Escherichia coli [16], 0.38 µg/mL (≈ 0.734 µM); in the experiment with Acinetobacter pittii [9], 16 µg/mL (≈ 30.9 µM); in the experiment with Acinetobacter pittii [10], 12 µg/mL (≈ 23.2 µM); with Acinetobacter pittii [11], 24 µg/mL (≈ 46.4 µM). In addition, the minimal inhibitory concentration (MIC) in the experiment with Acinetobacter pittii [12] was determined as 16 µg/mL (≈ 30.9 µM); against Acinetobacter pittii [13], 12 µg/mL (≈ 23.2 µM); in the experiment with Acinetobacter pittii [14] it was 24 µg/mL (≈ 46.4 µM); in the experiment with Acinetobacter pittii [15], 32 µg/mL (≈ 61.8 µM); against Escherichia coli [17] it was 4 µg/mL (≈ 7.73 µM); against Escherichia coli [18], 4 µg/mL (≈ 7.73 µM). Moreover, the MIC stood at 3 µg/mL (≈ 5.8 µM) in the experiment on Escherichia coli [19]; 4 µg/mL (≈ 7.73 µM) against Escherichia coli [20]; 3 µg/mL (≈ 5.8 µM) against Escherichia coli [21]; 4 µg/mL (≈ 7.73 µM) in the experiment on Escherichia coli [22]; 4 µg/mL (≈ 7.73 µM) against Escherichia coli [23]; 4 µg/mL (≈ 7.73 µM) against Escherichia coli [24].
Take `CC1(C)S[C@@H]2[C@H](NC(=O)[C@H](N)c3ccccc3)C(=O)N2[C@H]1C(=O)O` [AMPICILLIN]: the minimal inhibitory concentration (MIC) against Acinetobacter pittii [2] was > 256 µg/mL; with Escherichia coli [16] it was 3 µg/mL (≈ 8.59 µM); with Acinetobacter pittii [11] it was > 256 µg/mL; in the experiment with Escherichia coli [17], 128 µg/mL (≈ 366 µM); against Escherichia coli [18] it was 96 µg/mL (≈ 275 µM); against Escherichia coli [19] it was 96 µg/mL (≈ 275 µM). Further, the MIC with Escherichia coli [20] worked out at 32 µg/mL (≈ 91.6 µM); against Escherichia coli [21], 96 µg/mL (≈ 275 µM); in the experiment on Escherichia coli [22], 128 µg/mL (≈ 366 µM); against Escherichia coli [23] it was 64 µg/mL (≈ 183 µM); against Escherichia coli [24] it was 96 µg/mL (≈ 275 µM).
